For assay [1], the target named is Genome polyprotein (West Nile virus) (UniProt P06935). Kind of assay: Inhibition of WNV NS2B-NS3 protease expressed in Escherichia coli BL21 lambda (DE3) cells using Abz-Gly-Leu-Lys-Arg-Gly-Gly-3-(NO2)Tyr as substrate at 50 uM preincubated for 15 mins followed by substrate addition measured for 15 mins by FRET assay relative to control.
For assay [2], the target named is Prothrombin (Homo sapiens) (UniProt P00734). Kind of assay: Inhibition of thrombin (unknown origin) using Boc-Val-Pro-Arg-AMC as substrate at 25 uM preincubated for 15 mins followed by substrate addition measured for 10 mins by FRET assay relative to control.
A short description of assay [3]: Inhibition of DENV serotype 2 NS2B-NS3 protease expressed in Escherichia coli BL21 lambda (DE3) cells using Abz-Nle-Lys-Arg-Arg-Ser-3-(NO2)Tyr as substrate preincubated for 15 mins followed by substrate addition measured for 15 mins by FRET assay. Also on record: species or system dengue virus type 2. Summed up:
(§1)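 IC50 by FRET assay at substrate 50 μM; DENV protease at 100 nM, WNV protease at 150 nM. Measured in triplicate.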

Assay [4] concerns dengue virus type 2. Put plainly: Inhibition of DENV serotype 2 NS2B-NS3 protease expressed in Escherichia coli BL21 lambda (DE3) cells using Abz-Nle-Lys-Arg-Arg-Ser-3-(NO2)Tyr as substrate at 50 uM preincubated for 15 mins followed by substrate addition measured for 15 mins by FRET assay relative to control.
Assay [5] addresses Genome polyprotein (West Nile virus, UniProt P06935). Put plainly: Inhibition of WNV NS2B-NS3 protease expressed in Escherichia coli BL21 lambda (DE3) cells using Abz-Gly-Leu-Lys-Arg-Gly-Gly-3-(NO2)Tyr as substrate preincubated for 15 mins followed by substrate addition measured for 15 mins by FRET assay. The essentials: as §1

Drawing on ChEMBL document CHEMBL3600374, “Dual inhibitors of the dengue and West Nile virus NS2B-NS3 proteases: Synthesis, biological evaluation and docking studies of novel peptide-hybrids” (Bioorg Med Chem, 2015), this text covers inhibition and IC50 for eleven compounds.

Active and inactive are the calls of the source. The rule behind the calls is not given here.

Genome polyprotein (West Nile virus), sequence (P06935 whole entry): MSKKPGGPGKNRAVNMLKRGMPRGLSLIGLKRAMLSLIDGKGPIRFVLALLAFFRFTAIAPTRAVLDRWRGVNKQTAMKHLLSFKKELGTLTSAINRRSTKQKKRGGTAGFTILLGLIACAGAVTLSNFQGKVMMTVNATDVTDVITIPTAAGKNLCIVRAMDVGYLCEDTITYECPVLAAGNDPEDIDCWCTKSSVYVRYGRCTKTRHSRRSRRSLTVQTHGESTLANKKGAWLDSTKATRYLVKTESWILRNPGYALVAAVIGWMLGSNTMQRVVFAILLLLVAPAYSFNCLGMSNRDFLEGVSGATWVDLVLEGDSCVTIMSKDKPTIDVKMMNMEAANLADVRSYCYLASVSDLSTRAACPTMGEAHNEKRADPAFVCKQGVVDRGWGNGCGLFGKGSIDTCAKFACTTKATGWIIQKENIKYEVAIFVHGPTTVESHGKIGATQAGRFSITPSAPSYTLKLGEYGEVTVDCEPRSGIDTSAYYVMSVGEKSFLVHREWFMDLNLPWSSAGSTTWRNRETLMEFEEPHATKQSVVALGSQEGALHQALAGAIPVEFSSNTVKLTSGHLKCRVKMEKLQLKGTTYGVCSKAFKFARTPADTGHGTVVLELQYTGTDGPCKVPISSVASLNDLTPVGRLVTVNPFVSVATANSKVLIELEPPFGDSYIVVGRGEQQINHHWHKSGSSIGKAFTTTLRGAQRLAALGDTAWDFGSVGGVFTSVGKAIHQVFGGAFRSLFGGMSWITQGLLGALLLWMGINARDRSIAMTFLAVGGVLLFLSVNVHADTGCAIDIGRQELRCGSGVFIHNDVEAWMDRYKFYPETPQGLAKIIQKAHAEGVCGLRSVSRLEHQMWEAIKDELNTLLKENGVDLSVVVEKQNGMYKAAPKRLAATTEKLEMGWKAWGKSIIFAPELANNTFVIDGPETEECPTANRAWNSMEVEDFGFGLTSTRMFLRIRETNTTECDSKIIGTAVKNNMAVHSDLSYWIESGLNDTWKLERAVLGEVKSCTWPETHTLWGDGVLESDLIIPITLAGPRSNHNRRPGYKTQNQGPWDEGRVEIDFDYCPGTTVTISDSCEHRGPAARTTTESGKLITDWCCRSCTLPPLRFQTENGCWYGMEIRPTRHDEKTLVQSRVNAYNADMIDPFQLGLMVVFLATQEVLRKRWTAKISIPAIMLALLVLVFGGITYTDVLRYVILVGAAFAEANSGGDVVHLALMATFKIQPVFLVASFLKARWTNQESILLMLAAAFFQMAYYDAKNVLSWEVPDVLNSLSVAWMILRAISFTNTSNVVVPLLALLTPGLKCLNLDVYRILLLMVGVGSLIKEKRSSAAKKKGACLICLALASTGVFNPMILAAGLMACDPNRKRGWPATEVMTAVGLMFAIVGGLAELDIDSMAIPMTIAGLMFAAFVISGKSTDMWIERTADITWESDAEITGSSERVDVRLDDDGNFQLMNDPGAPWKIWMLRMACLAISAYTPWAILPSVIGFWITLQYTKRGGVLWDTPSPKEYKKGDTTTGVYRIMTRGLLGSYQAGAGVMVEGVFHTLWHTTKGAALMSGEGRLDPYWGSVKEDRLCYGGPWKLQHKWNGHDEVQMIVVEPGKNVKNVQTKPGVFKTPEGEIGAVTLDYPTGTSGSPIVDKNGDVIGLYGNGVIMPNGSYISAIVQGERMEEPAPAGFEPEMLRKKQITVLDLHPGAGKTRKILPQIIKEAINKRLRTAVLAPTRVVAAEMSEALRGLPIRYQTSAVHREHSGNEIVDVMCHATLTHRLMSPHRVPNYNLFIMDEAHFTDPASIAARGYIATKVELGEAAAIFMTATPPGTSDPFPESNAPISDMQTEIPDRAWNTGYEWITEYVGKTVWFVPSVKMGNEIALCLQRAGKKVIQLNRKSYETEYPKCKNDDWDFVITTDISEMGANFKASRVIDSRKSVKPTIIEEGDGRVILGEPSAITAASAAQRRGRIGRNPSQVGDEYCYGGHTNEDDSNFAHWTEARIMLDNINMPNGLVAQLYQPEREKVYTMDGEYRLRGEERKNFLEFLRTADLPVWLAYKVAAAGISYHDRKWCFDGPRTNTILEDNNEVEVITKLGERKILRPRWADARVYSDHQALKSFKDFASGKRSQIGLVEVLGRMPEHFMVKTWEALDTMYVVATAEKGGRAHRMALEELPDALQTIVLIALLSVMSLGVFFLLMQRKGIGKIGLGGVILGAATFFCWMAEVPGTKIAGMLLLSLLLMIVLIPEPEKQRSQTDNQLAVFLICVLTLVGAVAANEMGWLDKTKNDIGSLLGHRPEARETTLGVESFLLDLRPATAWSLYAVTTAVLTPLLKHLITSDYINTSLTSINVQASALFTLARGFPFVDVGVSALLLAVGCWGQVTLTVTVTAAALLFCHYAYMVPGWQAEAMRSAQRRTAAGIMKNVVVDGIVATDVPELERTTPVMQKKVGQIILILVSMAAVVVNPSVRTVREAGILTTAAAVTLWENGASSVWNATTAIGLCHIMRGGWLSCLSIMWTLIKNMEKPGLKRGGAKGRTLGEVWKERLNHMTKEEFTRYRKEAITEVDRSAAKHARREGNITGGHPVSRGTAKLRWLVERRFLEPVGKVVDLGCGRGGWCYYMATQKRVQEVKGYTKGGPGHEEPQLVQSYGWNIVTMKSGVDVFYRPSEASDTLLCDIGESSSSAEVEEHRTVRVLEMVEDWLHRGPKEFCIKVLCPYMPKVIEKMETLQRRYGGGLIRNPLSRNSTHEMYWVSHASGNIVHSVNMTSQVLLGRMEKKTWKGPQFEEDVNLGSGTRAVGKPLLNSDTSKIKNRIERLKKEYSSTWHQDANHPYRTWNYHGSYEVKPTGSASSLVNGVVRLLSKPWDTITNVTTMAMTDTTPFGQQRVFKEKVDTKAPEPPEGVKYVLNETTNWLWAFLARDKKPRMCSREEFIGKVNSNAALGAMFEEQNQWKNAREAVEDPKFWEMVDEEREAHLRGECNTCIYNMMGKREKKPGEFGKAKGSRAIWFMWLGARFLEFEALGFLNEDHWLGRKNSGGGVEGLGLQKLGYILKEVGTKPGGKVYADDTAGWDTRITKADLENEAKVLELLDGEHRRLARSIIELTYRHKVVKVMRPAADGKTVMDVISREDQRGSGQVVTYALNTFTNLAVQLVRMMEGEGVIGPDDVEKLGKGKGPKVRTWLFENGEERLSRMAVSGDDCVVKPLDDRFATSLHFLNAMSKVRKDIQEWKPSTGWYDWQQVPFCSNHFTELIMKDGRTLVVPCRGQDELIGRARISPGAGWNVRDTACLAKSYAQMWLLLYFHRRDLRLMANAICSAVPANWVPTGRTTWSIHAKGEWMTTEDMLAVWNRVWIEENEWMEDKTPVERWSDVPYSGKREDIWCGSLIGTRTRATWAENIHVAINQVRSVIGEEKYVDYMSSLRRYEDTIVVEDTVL
Genome polyprotein, sequence (P06935 1371-1501 limits assumed): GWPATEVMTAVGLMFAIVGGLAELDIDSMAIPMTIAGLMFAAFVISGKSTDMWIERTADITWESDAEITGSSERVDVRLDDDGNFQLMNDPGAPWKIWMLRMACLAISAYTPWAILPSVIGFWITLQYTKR
Genome polyprotein, sequence (P06935 1502-2120 limits assumed): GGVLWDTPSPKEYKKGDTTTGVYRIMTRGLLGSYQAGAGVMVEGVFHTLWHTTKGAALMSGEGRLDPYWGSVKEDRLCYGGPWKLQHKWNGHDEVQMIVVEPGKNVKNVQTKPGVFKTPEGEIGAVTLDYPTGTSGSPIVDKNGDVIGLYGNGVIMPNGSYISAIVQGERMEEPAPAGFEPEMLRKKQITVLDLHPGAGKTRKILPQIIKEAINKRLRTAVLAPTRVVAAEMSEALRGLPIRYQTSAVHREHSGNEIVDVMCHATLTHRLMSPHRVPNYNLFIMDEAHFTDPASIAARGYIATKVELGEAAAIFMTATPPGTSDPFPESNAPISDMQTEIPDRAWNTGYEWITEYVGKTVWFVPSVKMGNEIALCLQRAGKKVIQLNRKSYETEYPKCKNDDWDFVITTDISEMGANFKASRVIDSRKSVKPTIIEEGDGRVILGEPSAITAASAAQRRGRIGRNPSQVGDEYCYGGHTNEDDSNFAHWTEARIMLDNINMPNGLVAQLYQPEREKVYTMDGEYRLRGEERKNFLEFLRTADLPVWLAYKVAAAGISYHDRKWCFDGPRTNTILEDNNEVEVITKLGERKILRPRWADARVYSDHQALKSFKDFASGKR

With `N=C(N)NCCC[C@H](NC(=O)c1ccc(/C=C2\SC(=O)N(CCC3CCCCC3)C2=O)cc1)C(=O)N[C@@H](CCCCN)C(=O)N[C@H](C(N)=O)c1ccccc1`, the inhibition – broadly, the relative decrease from the control value, in per cent – came to 101% in assay [1], 7.3% in assay [2] and 99.9% in assay [4]. The IC50 (usually the point on the concentration scale where inhibition reaches its midpoint) in assay [3] came to 1920 nM; in assay [5] it was 1130 nM.
For `CC(C)CN1C(=O)S/C(=C\c2ccc(C(=O)N[C@@H](CCCNC(=N)N)C(=O)N[C@@H](CCCCN)C(=O)N[C@H](C(N)=O)c3ccccc3)cc2)C1=O`, in that order: 90.7%, “inactive”, 99.6%, 1010 nM and 6240 nM.
With `N=C(N)NCCC[C@H](NC(=O)c1ccc(/C=C2\SC(=O)N(CC34CC5CC(CC(C5)C3)C4)C2=O)cc1)C(=O)N[C@@H](CCCCN)C(=O)N[C@H](C(N)=O)c1ccccc1`, the values for the inhibition in assay [1], in assay [2] and in assay [4] were 107%, 6.6% and 102%, respectively. For the same compound, the results for the 50% inhibitory concentration (IC50) in assay [3] and in assay [5] were 740 nM and 1270 nM, respectively.
For `N=C(N)NCCC[C@H](NC(=O)c1ccc(/C=C2\SC(=O)N(CC3CCCC3)C2=O)cc1)C(=O)N[C@@H](CCCCN)C(=O)N[C@H](C(N)=O)c1ccccc1`, in that order: 98.8%, 10.1%, 100%, 850 nM and 1010 nM.
`CC(C)CCN1C(=O)S/C(=C\c2ccc(C(=O)N[C@@H](CCCNC(=N)N)C(=O)N[C@@H](CCCCN)C(=O)N[C@H](C(N)=O)c3ccccc3)cc2)C1=O`: the inhibition in assay [1] is 95.4%; in assay [2] it was 7.3%; in assay [4], 100%. Moreover, the IC50 in assay [3] was 900 nM; in assay [5], 1760 nM.
On the same counts, the results for `CCC(C)N1C(=O)S/C(=C\c2ccc(C(=O)N[C@@H](CCCNC(=N)N)C(=O)N[C@@H](CCCCN)C(=O)N[C@H](C(N)=O)c3ccccc3)cc2)C1=O` (stereo not given in full) are 92.8%, 38.9%, 102%, 920 nM and 2500 nM.
On the same counts, the results for `CC(C)N1C(=O)S/C(=C\c2ccc(C(=O)N[C@@H](CCCNC(=N)N)C(=O)N[C@@H](CCCCN)C(=O)N[C@H](C(N)=O)c3ccccc3)cc2)C1=O` are 94.4%, 8.5%, 99.1%, 470 nM and 3590 nM.
For the compound `CC(C)(C)CN1C(=O)S/C(=C\c2ccc(C(=O)N[C@@H](CCCNC(=N)N)C(=O)N[C@@H](CCCCN)C(=O)N[C@H](C(N)=O)c3ccccc3)cc2)C1=O`, the inhibition is 93.5% in assay [1], 9.7% in assay [2] and 101% in assay [4]. For the same compound, the IC50 in assay [3] is 580 nM; in assay [5], 2030 nM.
On the same counts, the results for `CCC(CC)N1C(=O)S/C(=C\c2ccc(C(=O)N[C@@H](CCCNC(=N)N)C(=O)N[C@@H](CCCCN)C(=O)N[C@H](C(N)=O)c3ccccc3)cc2)C1=O` are 95%, 8%, 99.3%, 740 nM and 1120 nM.
For `N=C(N)NCCC[C@H](NC(=O)c1ccc(/C=C2\SC(=O)N(C3CCCCCC3)C2=O)cc1)C(=O)N[C@@H](CCCCN)C(=O)N[C@H](C(N)=O)c1ccccc1`, in that order: 101%, 11.5%, 100%, 830 nM and 2110 nM.
Consider `CCC(CC)CN1C(=O)S/C(=C\c2ccc(C(=O)N[C@@H](CCCNC(=N)N)C(=O)N[C@@H](CCCCN)C(=O)N[C@H](C(N)=O)c3ccccc3)cc2)C1=O`, for which the inhibition worked out at 99.2% in assay [1], 8.7% in assay [2] and 100% in assay [4]. In addition, the IC50 was 650 nM in assay [3] and 1350 nM in assay [5].
